Values after ≈ are worked out from the molar mass of the structure shown.
Assays:
A2780 = assay: Cytotoxicity against human A2780 cells; type: functional, cell-based
[1] = Induction of tubulin polymerization by DAPI fluorescence method; details: read-out: I50
In short: (§1)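 Microplate assay in PMEG buffer (100 mM PIPES, 1 mM MgSO₄, 2 mM EGTA, 0.1 mM GTP, pH 6.9) containing ligand; DAPI final 10 µM, tubulin final 5 µM. Fluorescence followed at 37 °C, excitation 360/40 nm, emission 460/40 nm. Change in fluorescence normalized to the curve of 10 µM paclitaxel standard. Samples in duplicate, triplicate or quadruplicate; concentrations over 2 orders of magnitude tested.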

[2] = Octanol-water partition coefficient, log P in 0.1 N aqueous HCl; type: physicochemical
In short: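 Compound partitioned between 1-octanol and 0.1 N aqueous HCl with vigorous shaking for 1 h.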

[3] = Induction of tubulin polymerization at 0.1 uM by DAPI fluorescence method relative to control; in short: as §1
[4] = Induction of tubulin polymerization at 1 uM by DAPI fluorescence method relative to control; in short: as §1
[5] = Induction of tubulin polymerization at 10 uM by DAPI fluorescence method relative to control; in short: as §1

| IC50 [1] [nM] | logP [2] | Activity [3] [%] | Activity [4] [%] | Activity [5] [%] | Compound | IC50 (A2780) [µg/mL] |
| --- | --- | --- | --- | --- | --- | --- |
| 1650 | 0.155 |  |  |  | CC(=O)O[C@@]12CO[C@@H]1C[C@H](OC(=O)CN1CCN(c3ccccn3)CC1)[C@@]1(C)C(=O)[C@H](O)C3=C(C)[C@@H](OC(=O)[C@H](O)[C@@H](NC(=O)c4ccccc4)c4ccccc4)C[C@@](O)([C@@H](OC(=O)c4ccccc4)[C@H]21)C3(C)C | 0.014 (≈ 0.0138 µM) |
| 550 | 0.017 | 2.3 | 66 | 100 | CC(=O)O[C@H]1C(=O)[C@@]2(C)[C@H]([C@H](OC(=O)c3ccccc3)[C@]3(O)C[C@H](OC(=O)[C@H](O)[C@@H](NC(=O)c4ccccc4)c4ccccc4)C(C)=C1C3(C)C)[C@]1(OC(C)=O)CO[C@@H]1C[C@@H]2O [PACLITAXEL] | 0.136 (≈ 0.159 µM) |
| 7800 |  |  |  |  | CC(=O)O[C@@]12CO[C@@H]1C[C@H](OC(=O)CN1CCN(Cc3ccc4c(c3)OCO4)CC1)[C@@]1(C)C(=O)[C@H](O)C3=C(C)[C@@H](OC(=O)[C@H](O)[C@@H](NC(=O)c4ccccc4)c4ccccc4)C[C@@](O)([C@@H](OC(=O)c4ccccc4)[C@H]21)C3(C)C | 0.02 (≈ 0.0187 µM) |
| 850 |  |  |  |  | CC(=O)O[C@@]12CO[C@@H]1C[C@H](OC(=O)CN1CCC(N3CCCC3)CC1)[C@@]1(C)C(=O)[C@H](O)C3=C(C)[C@@H](OC(=O)[C@H](O)[C@@H](NC(=O)c4ccccc4)c4ccccc4)C[C@@](O)([C@@H](OC(=O)c4ccccc4)[C@H]21)C3(C)C | 0.96 (≈ 0.954 µM) |
